The results in this text go back to PubChem BioAssay.

Assay [1] in a line: RPL19A-GFP modulators, yeast TOR pathway, confirmation, cell-based, S. cerevisiae, flow cytometry, cherry picks, mother/daughter gates (AID 2270;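 active means GFP response below 50% of the DMSO control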). As to conditions: S. cerevisiae RPL19A-GFP strain, 3 h, at 10 µM, stronger effect = lower value, 100 = same GFP as DMSO wells. A general note: Flow cytometry measures light scatter and fluorescence of single cells or particles in a stream.
Assay [2] is described as follows: LAP4-GFP expression modulators in yeast, confirmation, cell-based, cherry picks, flow cytometry, mother/daughter gates (AID 2271;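 active means GFP response above 150% of the DMSO control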;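 further: ratio of sample to DMSO plate mean so 100% equals DMSO level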). As to conditions: S. cerevisiae LAP4-GFP strain, 3 h, at 10 µM, stronger effect = higher value, 100 means same as DMSO control. Summed up:
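System – GFP-fusion yeast strain · Amount – 0.2 OD600 cells · Buffer or medium – SC growth medium · Dosing – single test-compound dose, 10 µM final · Schedule – 3 h treatment at 30 °C with rotation · Detection – GFP by flow cytometry · Read-out – per-gate (all, mother, daughter) GFP response vs DMSO · Benchmarks – positive rapamycin (400 ng/mL), negative DMSO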

Assay [3] in a line: modulators of MEP2-GFP levels in yeast, confirmation, S. cerevisiae, flow cytometry GFP, cherry picks (AID 2272;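 active means GFP response above 150% of the DMSO control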;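 further: ratio of well signal to plate DMSO mean so 100% equals DMSO level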). The note with it: S. cerevisiae MEP2-GFP strain, 3 h, at 10 µM, stronger effect = higher value.
Assay [4] in a line: AGP1-GFP expression modulators, hit retest, confirmation, cell-based, flow cytometry, S. cerevisiae, cherry picks (AID 2273).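 Further: median GFP channel fluorescence over the whole cell population gate.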 As to conditions: S. cerevisiae AGP1-GFP strain, 3 h, at 10 µM.
A short description of assay [5]: modulators of CIT2-GFP expression in yeast, confirmation, S. cerevisiae, GFP fusion, cherry picks, mother/daughter gates (AID 2274). As to conditions: S. cerevisiae CIT2-GFP strain, flow cytometry, 3 h, at 10 µM, stronger effect = higher value.
Setting [6] is: measured here: daughter cell gate.
The mark [7] stands for this setting: measured here: mother cell gate.
Where [8] appears, read: measured here: daughter cell gate response.
The mark [9] stands for this setting: measured here: mother cell gate response.

Molecules are shown by their SMILES. Activity calls are given as the source filed them.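 How the source made its calls, unless noted: active means GFP response above 150% of the DMSO level; inconclusive means fewer than 70 events counted for a yeast strain; inactive means the rest.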

For the molecule `CCCN1C(=O)c2cccc3c(N4CCCCC4)ccc(c23)C1=O`, the GFP response vs DMSO is 98.7% (inactive) in assay [1], 99.8% in assay [1] (setting [6]), 98.2% in assay [1] (setting [7]) and 103% (inactive) in assay [3]. Besides, the figures for the GFP response relative to DMSO in assay [2], in assay [2] (setting [8]) and in assay [2] (setting [9]) were 98.9% (inactive), 101% and 99.5%, respectively. For the same molecule, the GFP response, % of DMSO is 104% (inactive) in assay [4], 103% (inactive) in assay [5], 105% in assay [5] (setting [6]) and 103% in assay [5] (setting [7]).

On to `COCc1nnc(NC(=O)c2ccc(S(=O)(=O)N(C)c3ccccc3)cc2)o1`, for which the GFP response vs DMSO in assay [1] was 96.8% (inactive); in assay [1] (setting [6]), 96.6%; in assay [1] (setting [7]) it was 97.1%; in assay [3], 100% (inactive). The GFP response relative to DMSO is 101% (inactive) in assay [2], 99.2% in assay [2] (setting [8]) and 98.3% in assay [2] (setting [9]). Moreover, the GFP response, % of DMSO in assay [4] is 92.5% (inactive); in assay [5], 96.9% (inactive); in assay [5] (setting [6]) it was 97.2%; in assay [5] (setting [7]), 97.3%.

For `COc1ccc(/C=N/NC(=O)C2(C)NC(C)(C)Cc3ccccc32)cc1` (stereo not drawn), the GFP response vs DMSO in assay [1] was 94.4% (inactive); in assay [1] (setting [6]), 94.9%; in assay [1] (setting [7]), 95.3%; in assay [3] it was 96.2% (inactive). For the same molecule, the GFP response relative to DMSO in assay [2] was 96.7% (inactive); in assay [2] (setting [8]), 97.6%; in assay [2] (setting [9]) it was 96.1%. Also, the GFP response, % of DMSO in assay [4] was 99.7% (inactive); in assay [5], 99.7% (inactive); in assay [5] (setting [6]), 99.1%; in assay [5] (setting [7]), 98.5%.

As to `O=C(Nc1nc(-c2ccccc2)cs1)c1cccs1`, the GFP response vs DMSO in assay [1] was 99.7% (inactive); in assay [1] (setting [6]), 94.2%; in assay [1] (setting [7]), 101%; in assay [3], 93.5% (inactive). Further, the results for the GFP response relative to DMSO in assay [2], in assay [2] (setting [8]) and in assay [2] (setting [9]) were 101% (inactive), 100% and 106%, respectively. In addition, the GFP response, % of DMSO is 86.9% (inactive) in assay [4], 97.8% (inactive) in assay [5], 94.8% in assay [5] (setting [6]) and 98.7% in assay [5] (setting [7]).

For the molecule `Cc1c(NC2=C(Cl)C(=O)N(c3ccccc3)C2=O)c(=O)n(-c2ccccc2)n1C`, the GFP response vs DMSO was 93.5% (inactive) in assay [1], 97.3% in assay [1] (setting [6]), 95.2% in assay [1] (setting [7]) and 99.5% (inactive) in assay [3]. The GFP response relative to DMSO was 97.7% (inactive) in assay [2], 104% in assay [2] (setting [8]) and 99.5% in assay [2] (setting [9]). Besides, the GFP response, % of DMSO was 103% (inactive) in assay [4], 104% (inactive) in assay [5], 108% in assay [5] (setting [6]) and 96.8% in assay [5] (setting [7]).

As to `COc1ccc(N(CC(=O)N/N=C/c2cc(OC)ccc2OC)S(=O)(=O)c2ccccc2)cc1`, the GFP response vs DMSO was 96% (inactive) in assay [1], 97.4% in assay [1] (setting [6]), 86.9% in assay [1] (setting [7]) and 96.2% (inactive) in assay [3]. Moreover, the GFP response relative to DMSO in assay [2] was 92.8% (inactive); in assay [2] (setting [8]), 96%; in assay [2] (setting [9]), 92.9%. Moreover, the GFP response, % of DMSO is 99.1% (inactive) in assay [4], 99.7% (inactive) in assay [5], 101% in assay [5] (setting [6]) and 99.7% in assay [5] (setting [7]).

For the molecule `COc1ccc(N2CCN(C(=O)c3ccc(Br)cc3)CC2)c([N+](=O)[O-])c1`, the GFP response vs DMSO was 114% (inactive) in assay [1], 80.2% in assay [1] (setting [6]), 102% in assay [1] (setting [7]) and 132% (inactive) in assay [3]. The GFP response relative to DMSO in assay [2] was 208% (active); in assay [2] (setting [8]), 131%; in assay [2] (setting [9]) it was 192%. Moreover, the GFP response, % of DMSO was 153% (active) in assay [4], 105% (inactive) in assay [5], 82.5% in assay [5] (setting [6]) and 90.8% in assay [5] (setting [7]).

On to `O=S(=O)(c1ccc(NC(=S)N/N=C/c2cccc(Oc3ccccc3)c2)cc1)N1CCOCC1`, for which the GFP response vs DMSO in assay [1] was 97.8% (inactive); in assay [1] (setting [6]) it was 98.6%; in assay [1] (setting [7]) it was 97.3%; in assay [3], 105% (inactive). The GFP response relative to DMSO in assay [2] is 94.9% (inactive); in assay [2] (setting [8]), 93.5%; in assay [2] (setting [9]), 96.2%. For the same molecule, the GFP response, % of DMSO is 106% (inactive) in assay [4], 102% (inactive) in assay [5], 103% in assay [5] (setting [6]) and 103% in assay [5] (setting [7]).

Turning to `Cc1cccc(OCCN2CSC(=S)N(C)C2)c1`, the GFP response vs DMSO was 95.6% (inactive) in assay [1], 94.4% in assay [1] (setting [6]), 92.7% in assay [1] (setting [7]) and 168% (inactive) in assay [3]. Moreover, the GFP response relative to DMSO in assay [2] is 174% (active); in assay [2] (setting [8]), 161%; in assay [2] (setting [9]), 167%. Also, the GFP response, % of DMSO was 118% (inactive) in assay [4], 131% (inactive) in assay [5], 130% in assay [5] (setting [6]) and 122% in assay [5] (setting [7]).

With `CCOC(=O)c1ccc(NC(=O)CCc2nc(-c3ccc(Cl)cc3)no2)cc1`, the GFP response vs DMSO in assay [1] is 99.4% (inactive); in assay [1] (setting [6]) it was 100%; in assay [1] (setting [7]), 101%; in assay [3], 98.3% (inactive). Also, the GFP response relative to DMSO in assay [2] is 99.2% (inactive); in assay [2] (setting [8]), 99.2%; in assay [2] (setting [9]), 100%. Besides, the GFP response, % of DMSO in assay [4] is 95.4% (inactive); in assay [5], 105% (inactive); in assay [5] (setting [6]), 105%; in assay [5] (setting [7]), 104%.

As to `Cc1cc(NC(c2ccc(Cl)cc2)c2ccc3cccnc3c2O)no1` (stereo not drawn), the GFP response vs DMSO in assay [1] was 97.8% (inactive); in assay [1] (setting [6]), 97.4%; in assay [1] (setting [7]), 97.6%; in assay [3], 100% (inactive). Also, the GFP response relative to DMSO in assay [2] is 108% (inactive); in assay [2] (setting [8]) it was 104%; in assay [2] (setting [9]), 113%. Moreover, the GFP response, % of DMSO in assay [4] is 94.5% (inactive); in assay [5] it was 98.3% (inactive); in assay [5] (setting [6]) it was 99.1%; in assay [5] (setting [7]) it was 98.5%.

In the case of `Cc1nnc(N2C(=O)c3cccc4cccc(c34)C2=O)s1`, the GFP response vs DMSO is 94.9% (inactive) in assay [1], 93.3% in assay [1] (setting [6]), 94.4% in assay [1] (setting [7]) and 106% (inactive) in assay [3]. For the same molecule, the GFP response relative to DMSO in assay [2] is 96.5% (inactive); in assay [2] (setting [8]) it was 94.4%; in assay [2] (setting [9]), 96.4%. Besides, the GFP response, % of DMSO in assay [4] was 100% (inactive); in assay [5] it was 101% (inactive); in assay [5] (setting [6]), 101%; in assay [5] (setting [7]) it was 102%.

On to `Nc1cccc(C(=O)Nc2ccccc2Cl)c1`, for which the GFP response vs DMSO in assay [1] is 99.8% (inactive); in assay [1] (setting [6]), 99.1%; in assay [1] (setting [7]), 98.9%; in assay [3], 100% (inactive). Moreover, the GFP response relative to DMSO in assay [2] was 97.9% (inactive); in assay [2] (setting [8]) it was 97.6%; in assay [2] (setting [9]), 98.3%. Also, the GFP response, % of DMSO in assay [4] was 93.5% (inactive); in assay [5], 103% (inactive); in assay [5] (setting [6]), 103%; in assay [5] (setting [7]), 101%.
